{"data": "Experimental data collected from several papers", "target": "Dual specificity tyrosine-phosphorylation-regulated kinase 1A (DYRK1A, Homo sapiens, UniProt Q13627)", "effect on": "enzyme activity", "action": "inhibitor", "note": "Protocols differ between the studies behind these lines."}
{"SMILES": "O=c1cc(-c2cccc3c2Sc2ccccc2S3)oc(N2CCOCC2)c1", "concentration": "0.5 µM", "remaining activity": "95%"}
{"SMILES": "Oc1cccc(-c2nc(N3CCOCC3)c3oc4ncccc4c3n2)c1", "concentration": "10 µM", "remaining activity": "59%"}
{"SMILES": "CC(C)(O)[C@H]1CC[C@H](Nc2ccc3ncc(-c4cccc(C(F)(F)F)c4)n3n2)CC1", "concentration": "1 µM", "remaining activity": "22.1%"}
{"SMILES": "CC(C)(C)C(=O)c1sc(NC2CCCCC2)nc1N", "concentration": "10 µM", "remaining activity": "88%"}
{"SMILES": "COc1cccc(Nc2nc3cc(C(=O)O)ccc3c3cnccc23)c1", "method": "radiometric", "concentration": "1 µM", "remaining activity": "2%"}
{"SMILES": "CC(C)(C)c1nc(-c2cccc(NS(=O)(=O)c3c(F)cccc3F)c2F)c(-c2ccnc(N)n2)s1", "method": "radiometric", "concentration": "1 µM", "remaining activity": "90%"}
{"SMILES": "O=C(O)c1ccc2c(c1)nc(Nc1cccc(F)c1)c1ccncc12", "method": "radiometric", "concentration": "1 µM", "remaining activity": "0%"}
{"SMILES": "COc1cc(Nc2cnc(C#N)c(O[C@H](C)CN(C)C)n2)ncc1-c1cnn(C)c1", "method": "radiometric", "concentration": "1 µM", "remaining activity": "91%"}
{"SMILES": "O=C(Nc1cnn(-c2csc(C(=O)NC3COC3)c2)c1)Nc1ccccc1Cl", "concentration": "5 µM", "remaining activity": "86%"}
{"SMILES": "COc1cc(Cl)c(C(=O)N[C@@H](CN[C@H]2CC[C@@H](N)CC2)Cc2ccc(C#N)cc2)cc1-c1ccc(CN[C@H](C)c2ccc(C)cc2)o1", "concentration": "1 µM", "remaining activity": "120%"}
{"SMILES": "O=C(O)c1ccc2c(c1)nc(Nc1ccc(F)c(Cl)c1)c1ccncc12", "method": "radiometric", "concentration": "1 µM", "remaining activity": "0%"}
{"SMILES": "COc1ccc(C(=O)Nc2sc3c(c2C(N)=O)CCCC3)cc1OC", "concentration": "0.5 µM", "remaining activity": "97.4%"}
{"SMILES": "O=C(O)c1ccc2c(c1)nc(Nc1ccc(Cl)cc1)c1ncncc12", "method": "radiometric", "concentration": "1 µM", "remaining activity": "3%"}
{"SMILES": "Cc1sc(C(=O)NC2COC2)cc1-n1cc(NC(=O)Nc2c(F)cccc2Cl)cn1", "concentration": "10 µM", "remaining activity": "95.5%"}
{"SMILES": "O=c1c2ccccc2[nH]c(=S)n1CCN1CCC(=C(c2ccc(F)cc2)c2ccc(F)cc2)CC1", "concentration": "0.5 µM", "remaining activity": "99.9%"}
